Measurements reported in ChEMBL document CHEMBL1121601, “Synthesis and anxiolytic activity of a series of pyrazino[1,2-a][1,4]benzodiazepine derivatives” (J Med Chem, 1980).
Activity calls are given as the source filed them. The rule behind the calls is not given here.

Legend:
[1] = target: GABA-A receptor; anion channel; experiment: Displacement of [3H]diazepam from GABA-A receptor in rat synaptosomal membranes; type: cell membranes, Membrane
Outline: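 Test agents over a wide concentration range, triplicate tubes per concentration. […] IC50 for inhibition of specific binding read graphically.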

[2] = system: Rattus norvegicus; experiment: Ability to reduce the incidence of metrazole-induced seizures in rats (administered perorally or at standard dose of 30 mg/kg ); Inactive; type: functional, organism-based; parameters: dose 30 mg/kg
[3] = Compound was evaluated for in vitro inhibition of histamine activated adenylate cyclase in guinea pig cerebral cortex; type: functional, tissue-based, Cavia porcellus
Outline: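 Cell-free vesicle preparation from guinea pig cerebral cortex, preincubated with [³H]adenine to label the endogenous ATP pool as [³H]ATP. Test agents were then assessed for blocking histamine activation of adenylate cyclase.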

[4] = species on record: Rattus norvegicus; experiment: Ability to inhibit the uptake of norepinephrine (NE) by crude synaptosomes from rat whole brain; type: functional
Outline: (§1)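 Crude synaptosomes from rat whole brain, per Thornberg and Moore with minor changes. Incubated 5 or 15 min with L-[3H]norepinephrine (20 or 21.2 nM unless otherwise specified) or [3H]serotonin (9.2-14 nM unless otherwise specified). Test agents dissolved in ethanol; final ethanol 1% (v/v).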

[5] = species on record: Rattus norvegicus; experiment: Ability to inhibit the uptake of serotonin (5-HT) by crude synaptosomes from rat whole brain; type: functional; outline: as §1
[6] = target: Tyrosine 3-monooxygenase (Rattus norvegicus) (UniProt P04177); experiment: Compound was tested to block the inhibition of tyrosine hydroxylase by apomorphine at 1 uM
Outline: (§2)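 Tyrosine hydroxylase in synaptosomes, run essentially per Bronaugh and co-workers. Percent prevention of apomorphine inhibition = (% control activity with compound + Apo − % control with Apo)/(% control with compound alone − % control with Apo) × 100.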

[7] = target: Tyrosine 3-monooxygenase (Rattus norvegicus) (UniProt P04177); experiment: Compound was tested to block the inhibition of tyrosine hydroxylase by apomorphine at 10 uM; outline: as §2

Chain of Tyrosine 3-monooxygenase (Rattus norvegicus) (P04177 whole entry): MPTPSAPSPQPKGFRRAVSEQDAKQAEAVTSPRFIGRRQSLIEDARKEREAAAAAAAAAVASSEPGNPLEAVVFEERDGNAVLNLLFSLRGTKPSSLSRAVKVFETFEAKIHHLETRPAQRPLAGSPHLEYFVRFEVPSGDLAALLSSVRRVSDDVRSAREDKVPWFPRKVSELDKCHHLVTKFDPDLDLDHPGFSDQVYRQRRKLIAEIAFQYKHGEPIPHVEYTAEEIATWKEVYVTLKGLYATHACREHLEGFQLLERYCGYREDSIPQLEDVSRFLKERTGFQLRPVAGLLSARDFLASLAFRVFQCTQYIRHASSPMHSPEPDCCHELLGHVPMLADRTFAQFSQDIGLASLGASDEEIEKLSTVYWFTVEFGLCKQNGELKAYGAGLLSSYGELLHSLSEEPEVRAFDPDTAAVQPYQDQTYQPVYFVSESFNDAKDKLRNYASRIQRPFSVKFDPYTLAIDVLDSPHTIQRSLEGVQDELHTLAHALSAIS

For `CC(=O)N1Cc2c(ccc(Cl)c2-c2ccccc2)N2CCN(C)CC2C1` (stereo not drawn), which IC50 [1] is on record?
The IC50 was greater than 100 µM.

What about the ED50 [2] of the same compound?
The ED50 was “inactive”.

For `CN1CCN2c3ccc(Cl)cc3C(c3ccccc3)=NCC2C1` (stereo not drawn), which IC50 [3] is on record?
The IC50 was 9 µM.

What about the IC50 [1] of the same compound?
Its IC50 is 9 µM.

And the ED50 [2]?
Its ED50 is “inactive”.

Which IC50 [3] does the source give for `CN1CCN2c3ccccc3Cc3ccccc3C2C1` (stereo not drawn) [MIANSERIN] here?
Its IC50 is 0.19 µM.

What about the IC50 [4] of the same compound?
The IC50 was 36 µM.

What about the IC50 [5] of the same compound?
The IC50 was 35 µM.

Which IC50 [3] does the source give for `CC1=NCC2CN(C)CCN2c2ccc(Cl)cc21` (stereo not drawn) here?
The IC50 was 5 µM.

And the IC50 [1]?
Its IC50 is greater than 100 µM.

What about the ED50 [2] of the same compound?
Its ED50 is “inactive”.

For `CN1C(=O)CN=C(c2ccccc2)c2cc(Cl)ccc21`, which inhibition [6] is on record?
Its inhibition is 23%.

With `CN1CCN2c3ccc(Cl)cc3C(c3ccccc3Cl)=NCC2C1` (stereo not drawn) as the compound, how does the IC50 [3] read?
The IC50 was 30 µM.

And the IC50 [1]?
Its IC50 is 0.8 µM.

What about the IC50 [4] of the same compound?
Its IC50 is 30 µM.

And the IC50 [5]?
Its IC50 is 45 µM.

What does the source list for `CN1CCN2c3ccc(Cl)cc3C(Cc3ccccc3)=NCC2C1` (stereo not drawn)?
IC50 [3]: > 50 µM; IC50 [1]: > 100 µM; ED50 [2]: inactive

For `CNCCCN1c2ccccc2CCc2ccccc21` [DESIPRAMINE], which IC50 [3] is on record?
The IC50 was 10.5 µM.

And the IC50 [4]?
The IC50 was 0.08 µM.

What about the IC50 [5] of the same compound?
Its IC50 is 6.5 µM.

With `CN1CCN2c3ccc(Cl)cc3C(c3ccc(Cl)cc3)=NCC2C1` (stereo not drawn) as the compound, how does the IC50 [3] read?
Its IC50 is greater than 50 µM.

And the IC50 [1]?
Its IC50 is greater than 100 µM.

What about the ED50 [2] of the same compound?
Its ED50 is “inactive”.

What about the inhibition [7] of the same compound?
The inhibition was 10%.

Which results are given for `CN(C)CCCN1c2ccccc2CCc2ccc(Cl)cc21` [CLOMIPRAMINE]?
IC50 [3]: 4.4 µM; IC50 [4]: 9.5 µM; IC50 [5]: 0.75 µM

With `O=C(CCCN1CCC(O)(c2ccc(Cl)cc2)CC1)c1ccc(F)cc1` as the compound, how does the inhibition [6] read?
The inhibition was 28%.

With `CN1CCN2c3ccc(Cl)c(-c4ccccc4)c3CNCC2C1` (stereo not drawn) as the compound, how does the IC50 [3] read?
The IC50 was greater than 50 µM.

And the IC50 [1]?
Its IC50 is greater than 100 µM.

And the ED50 [2]?
Its ED50 is “inactive”.
